Test results from ChEMBL document CHEMBL5608187, “Discovery of pyridoquinoxaline-based new P-gp inhibitors as coadjutant against Multi Drug Resistance in cancer” (Eur J Med Chem, 2024).
Activity calls are given as the source filed them. The rule behind the calls is not given here.

How the values were obtained:
[1] = target: T1, ATP-dependent translocase ABCB1 (Homo sapiens, UniProt P08183); test: Inhibition of P-gp in human CAKI-2 cells assessed as increase in green fluorescence intensity at 0.1 to 10 uM incubated for 15 mins followed by incubation with EFFLUX-ID Green Detection Reagent and Hoeschst-33342 dye and measured after 30 mins by fluorescence analysis; type: cell-based; settings: caki-2, 0.25 h, dose 0.1-10 µM
T1 sequence (P08183 whole entry): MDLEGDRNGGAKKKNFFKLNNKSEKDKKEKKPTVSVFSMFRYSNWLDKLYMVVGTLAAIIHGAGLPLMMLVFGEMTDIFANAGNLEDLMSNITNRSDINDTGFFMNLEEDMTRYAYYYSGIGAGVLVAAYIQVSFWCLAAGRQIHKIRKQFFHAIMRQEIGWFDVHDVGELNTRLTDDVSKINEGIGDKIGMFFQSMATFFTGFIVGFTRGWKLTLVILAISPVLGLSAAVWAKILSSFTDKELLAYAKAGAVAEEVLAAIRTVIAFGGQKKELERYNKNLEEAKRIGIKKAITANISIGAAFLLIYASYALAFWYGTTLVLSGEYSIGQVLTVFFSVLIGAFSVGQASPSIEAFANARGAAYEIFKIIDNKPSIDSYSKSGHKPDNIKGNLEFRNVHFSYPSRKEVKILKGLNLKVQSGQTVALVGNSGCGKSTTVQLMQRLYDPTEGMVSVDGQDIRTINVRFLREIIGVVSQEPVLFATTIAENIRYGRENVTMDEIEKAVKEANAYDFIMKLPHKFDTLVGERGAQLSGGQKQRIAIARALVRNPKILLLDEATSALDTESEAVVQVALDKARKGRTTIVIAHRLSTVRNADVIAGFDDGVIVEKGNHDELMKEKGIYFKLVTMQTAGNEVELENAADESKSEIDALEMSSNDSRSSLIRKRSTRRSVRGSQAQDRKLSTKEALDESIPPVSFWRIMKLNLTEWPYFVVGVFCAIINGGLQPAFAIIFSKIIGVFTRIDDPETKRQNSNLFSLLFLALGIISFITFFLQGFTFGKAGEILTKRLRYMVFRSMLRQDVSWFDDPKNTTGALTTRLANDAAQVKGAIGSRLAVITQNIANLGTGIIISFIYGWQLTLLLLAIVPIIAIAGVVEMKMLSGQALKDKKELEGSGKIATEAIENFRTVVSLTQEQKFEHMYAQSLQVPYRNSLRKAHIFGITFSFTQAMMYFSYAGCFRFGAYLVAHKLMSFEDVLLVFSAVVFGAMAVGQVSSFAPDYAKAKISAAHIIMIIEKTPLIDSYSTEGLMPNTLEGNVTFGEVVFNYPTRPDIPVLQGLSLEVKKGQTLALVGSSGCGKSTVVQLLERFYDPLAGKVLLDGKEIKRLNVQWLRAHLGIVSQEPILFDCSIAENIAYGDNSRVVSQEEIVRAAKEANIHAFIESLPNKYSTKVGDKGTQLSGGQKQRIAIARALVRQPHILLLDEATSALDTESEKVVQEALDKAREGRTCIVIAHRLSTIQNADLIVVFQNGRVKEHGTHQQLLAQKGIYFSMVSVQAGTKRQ
Outline: (§1)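 5000 cells/well in phenol-red-free medium plated 24 h before; compounds 0.1, 1, 10 µM for 15 min, then EFLUXX-ID Green reagent (1:200) plus Hoechst-33342 1 µg/mL, 30 min 37 °C. Widefield imaging; median green intensity from 250 cells per well normalized to untreated wells. Mean ± SD of three wells; one-tailed t-test.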

[2] = target: T1, ATP-dependent translocase ABCB1; test: Inhibition of P-gp in human HT1197 cells assessed as increase in green fluorescence intensity at 0.1 to 10 uM incubated for 15 mins followed by incubation with EFFLUX-ID Green Detection Reagent and Hoeschst-33342 dye and measured after 30 mins by fluorescence analysis; type: cell-based; settings: ht1197, 0.25 h, dose 0.1-10 µM; outline: as §1
A704 [3] = test: Coadjutant activity against multidrug resistance in human A704 cells assessed as potentiation of vincristine-induced cell growth inhibition at 0.25 to 4 uM incubated for 72 hrs in presence of 0.2 uM vincristine by SiR-DNA/CellTox Green Dye based fluorescence analysis; type: functional; settings: dose 0.25-4 µM
Outline: (§2)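 Growth by live-cell imaging: 500 cells/well plated with SiR-DNA and CellTox Green dye; serial dilutions in phenol-red-free complete medium added next day. Imaged at addition and at 72 h. Live cells = SiR-DNA nuclei minus CellTox-positive dead cells; percentage growth calculated. Three technical replicates; two-tailed t-test. Inhibitor paired with anticancer drug at fixed or scaled levels.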

A498 [4] = test: Coadjutant activity against multidrug resistance in human A498 cells assessed as potentiation of vincristine-induced cell growth inhibition at 0.25 to 4 uM incubated for 72 hrs in presence of 0.2 uM vincristine by SiR-DNA/CellTox Green Dye based fluorescence analysis; type: functional; settings: dose 0.25-4 µM; outline: as §2
HGC-27 = test: Coadjutant activity against multidrug resistance in human HGC-27 cells assessed as potentiation of vincristine-induced cell growth inhibition by measuring cell growth at 4 uM incubated for 72 hrs in presence of 0.02 to 20 uM vincristine by SiR-DNA/CellTox Green Dye based fluorescence analysis; type: functional; design: scale not given: the % may be the effect or the level left; outline: as §2
HT-29 = test: Coadjutant activity against multidrug resistance in human HT-29 cells assessed as potentiation of vincristine-induced cell growth inhibition at 4 uM incubated for 72 hrs in presence of 0.02 to 20 uM vincristine by SiR-DNA/CellTox Green Dye based fluorescence analysis; type: functional; outline: as §2
A704 [5] = test: Coadjutant activity against multidrug resistance in human A704 cells assessed as potentiation of vincristine-induced cell growth inhibition by measuring cell growth at 4 uM incubated for 72 hrs in presence of 0.02 to 20 uM vincristine by SiR-DNA/CellTox Green Dye based fluorescence analysis; type: functional; design: scale not given: the % may be the effect or the level left; outline: as §2
SK-HEP1 = test: Cytotoxicity against human SK-HEP1 cells assessed as inhibition of cell growth at 4 uM incubated for 72 hrs by SiR-DNA/CellTox Green Dye based fluorescence analysis; type: toxicity; settings: sk-hep1, 72 h
Outline: (§3)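 Single-agent control at 4 µM, no anticancer drug. 500 cells/well with SiR-DNA and CellTox Green; imaged at addition and 72 h. Live count = total nuclei minus dead cells, expressed as percent growth. Three technical replicates.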

[6] = Cytotoxicity against human HGC-27 cells assessed as inhibition of cell growth at 4 uM incubated for 72 hrs by SiR-DNA/CellTox Green Dye based fluorescence analysis relative to control; type: toxicity; outline: as §3
HuP-T3 [7] = test: Cytotoxicity against human Hup-T3 cells assessed as inhibition of cell growth at 4 uM incubated for 72 hrs by SiR-DNA/CellTox Green Dye based fluorescence analysis; type: toxicity; settings: hup-t3, 72 h; outline: as §3
MeWo = test: Cytotoxicity against human MeWo cells assessed as inhibition of cell growth at 4 uM incubated for 72 hrs by SiR-DNA/CellTox Green Dye based fluorescence analysis; type: toxicity; outline: as §3
U-87 MG = test: Cytotoxicity against human U-87 MG cells assessed as inhibition of cell growth at 4 uM incubated for 72 hrs by SiR-DNA/CellTox Green Dye based fluorescence analysis; type: toxicity; settings: u-87mg atcc; outline: as §3
[8] = Cytotoxicity against human A498 cells assessed as inhibition of cell growth at 4 uM incubated for 72 hrs by SiR-DNA/CellTox Green Dye based fluorescence analysis relative to control; type: toxicity; outline: as §3
A498 [9] = test: Coadjutant activity against multidrug resistance in human A498 cells assessed as potentiation of etoposide-induced cell growth inhibition at 4 uM incubated for 72 hrs in presence of 0.04 to 40 uM etoposide by SiR-DNA/CellTox Green Dye based fluorescence analysis; type: functional; outline: as §2
A704 [10] = test: Coadjutant activity against multidrug resistance in human A704 cells assessed as potentiation of etoposide-induced cell growth inhibition at 4 uM incubated for 72 hrs in presence of 0.04 to 40 uM etoposide by SiR-DNA/CellTox Green Dye based fluorescence analysis; type: functional; outline: as §2
HuP-T3 [11] = test: Coadjutant activity against multidrug resistance in human Hup-T3 cells assessed as potentiation of cisplatin-induced cell growth inhibition at 4 uM incubated for 72 hrs in presence of 0.1 to 100 uM cisplatin by SiR-DNA/CellTox Green Dye based fluorescence analysis; type: functional
Outline: (§4)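 Cisplatin co-treatment, 72 h imaging growth assay (SiR-DNA nuclei minus CellTox Green dead cells, 500 cells/well, phenol-red-free medium). Combinations: inhibitor fixed with cisplatin 0.1–100 µM, or cisplatin fixed at 0.25 µM with inhibitor 0.25–4 µM. Three technical replicates, mean ± SD; two-tailed t-test.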

HCT-116 = test: Coadjutant activity against multidrug resistance in human HCT-116 cells assessed as potentiation of cisplatin-induced cell growth inhibition at 4 uM incubated for 72 hrs in presence of 0.1 to 100 uM cisplatin by SiR-DNA/CellTox Green Dye based fluorescence analysis; type: functional; outline: as §4
[12] = target: Voltage-dependent L-type calcium channel subunit alpha-1C (Rattus norvegicus, UniProt P22002); test: Inhibition of Cav1.2 in Wistar rat tail artery smooth muscle cells assessed as inhibition of Ba2+ current at 0.3 to 10 uM at holding potential of -50 mV by whole cell patch clamp analysis; type: toxicity, tissue-based; settings: dose 0.3-10 µM
Sequence of Voltage-dependent L-type calcium channel subunit alpha-1C (P22002 whole entry): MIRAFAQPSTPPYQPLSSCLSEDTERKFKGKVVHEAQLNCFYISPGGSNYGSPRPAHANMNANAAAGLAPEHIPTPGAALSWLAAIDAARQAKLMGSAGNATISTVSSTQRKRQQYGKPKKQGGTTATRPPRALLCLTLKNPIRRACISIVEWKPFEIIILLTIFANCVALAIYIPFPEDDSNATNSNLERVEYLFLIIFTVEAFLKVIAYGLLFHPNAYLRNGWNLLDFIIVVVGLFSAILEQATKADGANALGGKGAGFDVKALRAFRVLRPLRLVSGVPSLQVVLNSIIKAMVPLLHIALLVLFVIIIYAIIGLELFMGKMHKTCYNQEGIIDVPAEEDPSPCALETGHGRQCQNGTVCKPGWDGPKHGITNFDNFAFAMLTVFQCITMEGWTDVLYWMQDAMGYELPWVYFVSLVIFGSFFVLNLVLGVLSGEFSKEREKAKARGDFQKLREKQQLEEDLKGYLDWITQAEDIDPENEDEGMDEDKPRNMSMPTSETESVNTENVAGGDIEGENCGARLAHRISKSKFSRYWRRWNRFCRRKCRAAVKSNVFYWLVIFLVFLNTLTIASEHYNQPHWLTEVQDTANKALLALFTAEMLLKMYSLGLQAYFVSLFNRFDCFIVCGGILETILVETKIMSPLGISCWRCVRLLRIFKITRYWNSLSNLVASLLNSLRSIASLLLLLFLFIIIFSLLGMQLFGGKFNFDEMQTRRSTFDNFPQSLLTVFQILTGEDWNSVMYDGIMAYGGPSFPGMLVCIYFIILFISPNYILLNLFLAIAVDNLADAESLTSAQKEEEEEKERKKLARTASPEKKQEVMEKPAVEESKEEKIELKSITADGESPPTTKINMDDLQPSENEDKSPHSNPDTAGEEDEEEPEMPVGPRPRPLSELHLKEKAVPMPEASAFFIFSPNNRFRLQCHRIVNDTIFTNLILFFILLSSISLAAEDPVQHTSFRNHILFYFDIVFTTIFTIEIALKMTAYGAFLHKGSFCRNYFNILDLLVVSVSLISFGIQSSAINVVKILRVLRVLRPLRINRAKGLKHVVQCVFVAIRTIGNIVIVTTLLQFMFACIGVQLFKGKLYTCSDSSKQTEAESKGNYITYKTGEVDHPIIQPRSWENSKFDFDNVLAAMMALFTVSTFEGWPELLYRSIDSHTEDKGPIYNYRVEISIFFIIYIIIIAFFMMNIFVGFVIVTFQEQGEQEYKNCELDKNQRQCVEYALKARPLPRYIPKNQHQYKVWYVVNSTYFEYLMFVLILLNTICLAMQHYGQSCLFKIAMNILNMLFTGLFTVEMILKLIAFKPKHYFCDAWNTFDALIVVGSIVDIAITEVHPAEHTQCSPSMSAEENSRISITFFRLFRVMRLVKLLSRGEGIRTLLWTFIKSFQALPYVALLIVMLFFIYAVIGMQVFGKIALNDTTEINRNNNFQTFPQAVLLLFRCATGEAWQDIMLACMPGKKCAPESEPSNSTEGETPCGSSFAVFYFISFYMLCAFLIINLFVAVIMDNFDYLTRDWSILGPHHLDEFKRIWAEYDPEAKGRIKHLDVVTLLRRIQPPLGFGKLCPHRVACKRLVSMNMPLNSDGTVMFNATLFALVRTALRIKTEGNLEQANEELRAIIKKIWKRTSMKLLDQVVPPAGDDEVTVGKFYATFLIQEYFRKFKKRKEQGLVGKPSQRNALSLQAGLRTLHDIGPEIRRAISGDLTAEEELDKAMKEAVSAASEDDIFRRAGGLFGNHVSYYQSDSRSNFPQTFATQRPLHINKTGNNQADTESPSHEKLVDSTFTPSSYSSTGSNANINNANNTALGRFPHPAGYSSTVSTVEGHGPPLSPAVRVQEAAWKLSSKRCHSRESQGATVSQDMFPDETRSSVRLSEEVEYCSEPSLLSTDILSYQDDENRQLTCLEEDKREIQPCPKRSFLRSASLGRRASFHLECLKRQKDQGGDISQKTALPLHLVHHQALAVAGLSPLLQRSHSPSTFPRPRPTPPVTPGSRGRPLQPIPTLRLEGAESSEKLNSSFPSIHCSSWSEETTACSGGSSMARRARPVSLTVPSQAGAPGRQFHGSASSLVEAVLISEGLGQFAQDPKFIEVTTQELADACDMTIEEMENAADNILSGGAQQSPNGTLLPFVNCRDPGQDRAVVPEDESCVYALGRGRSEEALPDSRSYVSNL
Outline: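 Freshly dissociated rat tail main artery myocytes (collagenase XI, 37 °C). Whole-cell patch clamp, 20–22 °C; Cs-based internal, external with 30 mM TEA and 5 mM Ba2+. IBa1.2 evoked by 250-ms steps to 10 mV from −50 mV at 0.067 Hz; compound added cumulatively 0.3–10 µM; leak subtracted using 10 µM nifedipine. Amplitude as percent of control, n = 5.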

[13] = target: T1, ATP-dependent translocase ABCB1; test: Inhibition of P-gp in human HCT-15 cells assessed as fold increase in green fluorescence intensity at 10 uM incubated for 15 mins followed by incubation with EFFLUX-ID Green Detection Reagent and Hoeschst-33342 dye and measured after 30 mins by fluorescence analysis relative to control; type: cell-based; settings: hct-15, 0.25 h; outline: as §1

## O=C(Nc1ccccc1)c1ccccc1OCc1nc2cc3cccnc3cc2nc1COc1ccccc1C(=O)Nc1ccccc1
[1]
  inhibition (INH): Active
[2]
  inhibition (INH): Not Active
A704 [3]
  Activity: Active
A498 [4]
  Activity: Active
HGC-27
  Activity: 50%
HT-29
  Activity: Active
A704 [5]
  Activity: 50%
SK-HEP1
  Activity: Non-Toxic
[6]
  inhibition at 72 h, 4 µM: 40%
HuP-T3 [7]
  Activity: Non-Toxic
MeWo
  Activity: Non-Toxic
U-87 MG
  Activity: Non-Toxic
[8]
  inhibition at 72 h, 4 µM: 20%
A498 [9]
  Activity: Active
A704 [10]
  Activity: Active
HuP-T3 [11]
  Activity: inactive
HCT-116
  Activity: inactive
[12]
  inhibition (INH): Not Active
[13]
  fold change (FC): 2
